# Test results reported in ChEMBL document CHEMBL1944580, “Synthesis of novel sulfonamide-1,2,4-triazoles, 1,3,4-thiadiazoles and 1,3,4-oxadiazoles, as potential antibacterial and antifungal agents. Biological evaluation and conformational analysis studies” (2012).
# Legend:
# Fulvia fulva [1] = assay: Antifungal activity against Fulvia fulva after 72 hrs by serial dilution method; type: functional
# Procedure, shortened: (§1)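 Modified microdilution MIC. Spores were washed from malt agar cultures with sterile 0.85% saline containing 0.1% Tween 80 and adjusted to about 1.0 × 10^5 per 100 µl well in malt broth. Compounds were dissolved in DMSO (1 mg/ml). Plates incubated 72 h at 28 °C. MIC is the lowest concentration with no visible growth under a binocular microscope. Bifonazole and ketoconazole were the references.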
# Aspergillus niger [2] = assay: Antifungal activity against Aspergillus niger ATCC 6275 treated for 72 hrs followed by sub-cultivated for 5 days by serial dilution method; type: functional
# Procedure, shortened: (§2)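 MFC obtained after the 72 h, 28 °C malt-broth microdilution (spore inoculum about 1.0 × 10^5 per well, compounds from 1 mg/ml DMSO). 2 µl was serially subcultured into 100 µl broth per well and incubated a further 5 days at 28 °C. MFC is the lowest concentration with no visible growth, taken as 99.5% killing of the original inoculum.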
# Aspergillus flavus [3] = assay: Antifungal activity against Aspergillus flavus ATCC 9643 treated for 72 hrs followed by sub-cultivated for 5 days by serial dilution method; type: functional; procedure, shortened: as §2
# Aspergillus versicolor [4] = assay: Antifungal activity against Aspergillus versicolor ATCC 11730 after 72 hrs by serial dilution method; type: functional; details: ATCC 11730, 72 h; procedure, shortened: as §1
# Aspergillus niger [5] = assay: Antifungal activity against Aspergillus niger ATCC 6275 after 72 hrs by serial dilution method; type: functional; details: ATCC 6275, 72 h; procedure, shortened: as §1
# Aspergillus fumigatus [6] = assay: Antifungal activity against Aspergillus fumigatus human isolate after 72 hrs by serial dilution method; type: functional; procedure, shortened: as §1
# Trichoderma viride [7] = assay: Antifungal activity against Trichoderma viride IAM 5061 treated for 72 hrs followed by sub-cultivated for 5 days by serial dilution method; type: functional; procedure, shortened: as §2
# Aspergillus flavus [8] = assay: Antifungal activity against Aspergillus flavus ATCC 9643 after 72 hrs by serial dilution method; type: functional; details: ATCC 9643, 72 h; procedure, shortened: as §1
# Aspergillus fumigatus [9] = assay: Antifungal activity against Aspergillus fumigatus human isolate treated for 72 hrs followed by sub-cultivated for 5 days by serial dilution method; type: functional; procedure, shortened: as §2
# Penicillium ochrochloron [10] = assay: Antifungal activity against Penicillium ochrochloron ATCC 9112 treated for 72 hrs followed by sub-cultivated for 5 days by serial dilution method; type: functional; procedure, shortened: as §2
# Penicillium ochrochloron [11] = assay: Antifungal activity against Penicillium ochrochloron ATCC 9112 after 72 hrs by serial dilution method; type: functional; details: ATCC 9112, 72 h; procedure, shortened: as §1
# Trichoderma viride [12] = assay: Antifungal activity against Trichoderma viride IAM 5061 after 72 hrs by serial dilution method; type: functional; details: IAM 5061, 72 h; procedure, shortened: as §1
# Talaromyces funiculosus [13] = assay: Antifungal activity against Penicillium funiculosum ATCC 36839 treated for 72 hrs followed by sub-cultivated for 5 days by serial dilution method; type: functional; procedure, shortened: as §2
# Talaromyces funiculosus [14] = assay: Antifungal activity against Penicillium funiculosum ATCC 36839 after 72 hrs by serial dilution method; type: functional; details: ATCC 36839, 72 h; procedure, shortened: as §1
# Aspergillus versicolor [15] = assay: Antifungal activity against Aspergillus versicolor ATCC 11730 treated for 72 hrs followed by sub-cultivated for 5 days by serial dilution method; type: functional; procedure, shortened: as §2
# Fulvia fulva [16] = assay: Antifungal activity against Fulvia fulva treated for 72 hrs followed by sub-cultivated for 5 days by serial dilution method; type: functional; procedure, shortened: as §2
# Micrococcus flavus [17] = assay: Antibacterial activity against Micrococcus flavus ATCC 10240 after 24 hrs by micro dilution method; type: functional; details: ATCC 10240, 24 h
# Procedure, shortened: (§3)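 Microdilution MIC in 96-well plates. Bacterial suspensions adjusted in sterile saline to 1.0 × 10^5 CFU/ml, giving 1.0 × 10^4 cfu per well in LB broth. Compounds tested at up to 1 mg/ml. Plates incubated 24 h. MIC taken as the lowest concentration with no visible growth under a binocular microscope. OD at 655 nm was also read against a blank and the positive control. Streptomycin and ampicillin were the positive controls.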
# Pseudomonas aeruginosa [18] = assay: Antibacterial activity against Pseudomonas aeruginosa ATCC 27853 treated for 24 hrs followed by sub-cultivated for 72 hrs by micro dilution method; type: functional
# Procedure, shortened: (§4)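 2 µl from each well was serially subcultured into 100 µl fresh broth per well and incubated a further 72 h. MBC is the lowest concentration with no visible growth, taken as 99.5% killing of the original inoculum. Streptomycin and ampicillin were the positive controls.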
# Enterobacter cloacae [19] = assay: Antibacterial activity against Enterobacter cloacae human isolate after 24 hrs by micro dilution method; type: functional; procedure, shortened: as §3
# Pseudomonas aeruginosa [20] = assay: Antibacterial activity against Pseudomonas aeruginosa ATCC 27853 after 24 hrs by micro dilution method; type: functional; details: ATCC 27853, 24 h; procedure, shortened: as §3
# Micrococcus flavus [21] = assay: Antibacterial activity against Micrococcus flavus ATCC 10240 treated for 24 hrs followed by sub-cultivated for 72 hrs by micro dilution method; type: functional; procedure, shortened: as §4
# Salmonella typhimurium [22] = assay: Antibacterial activity against Salmonella Typhimurium ATCC 13311 after 24 hrs by micro dilution method; type: functional, Salmonella enterica subsp. enterica serovar Typhimurium; details: Salmonella enterica, ATCC 13311, 24 h; procedure, shortened: as §3
# Escherichia coli [23] = assay: Antibacterial activity against Escherichia coli ATCC 35210 treated for 24 hrs followed by sub-cultivated for 72 hrs by micro dilution method; type: functional; procedure, shortened: as §4
# Staphylococcus aureus [24] = assay: Antibacterial activity against Staphylococcus aureus ATCC 6538 after 24 hrs by micro dilution method; type: functional; details: ATCC 6538, 24 h; procedure, shortened: as §3
# Listeria monocytogenes [25] = assay: Antibacterial activity against Listeria monocytogenes NCTC 7973 after 24 hrs by micro dilution method; type: functional; details: NCTC 7973, 24 h; procedure, shortened: as §3
# Staphylococcus aureus [26] = assay: Antibacterial activity against Staphylococcus aureus ATCC 6538 treated for 24 hrs followed by sub-cultivated for 72 hrs by micro dilution method; type: functional; procedure, shortened: as §4
# Bacillus cereus [27] = assay: Antibacterial activity against Bacillus cereus clinical isolate after 24 hrs by micro dilution method; type: functional; procedure, shortened: as §3
# Escherichia coli [28] = assay: Antibacterial activity against Escherichia coli ATCC 35210 after 24 hrs by micro dilution method; type: functional; details: ATCC 35210, 24 h; procedure, shortened: as §3
# Enterobacter cloacae [29] = assay: Antibacterial activity against Enterobacter cloacae human isolate treated for 24 hrs followed by sub-cultivated for 72 hrs by micro dilution method; type: functional; procedure, shortened: as §4
# Salmonella typhimurium [30] = assay: Antibacterial activity against Salmonella Typhimurium ATCC 13311 treated for 24 hrs followed by sub-cultivated for 72 hrs by micro dilution method; type: functional, Salmonella enterica subsp. enterica serovar Typhimurium; details: Salmonella enterica; procedure, shortened: as §4
# Bacillus cereus [31] = assay: Antibacterial activity against Bacillus cereus clinical isolate treated for 24 hrs followed by sub-cultivated for 72 hrs by micro dilution method; type: functional; procedure, shortened: as §4
# Listeria monocytogenes [32] = assay: Antibacterial activity against Listeria monocytogenes NCTC 7973 treated for 24 hrs followed by sub-cultivated for 72 hrs by micro dilution method; type: functional; procedure, shortened: as §4
Compound,MIC (Fulvia fulva [1]),MFC (Aspergillus niger [2]),MFC (Aspergillus flavus [3]),MIC (Aspergillus versicolor [4]),MIC (Aspergillus niger [5]),MIC (Aspergillus fumigatus [6]),MFC (Trichoderma viride [7]),MIC (Aspergillus flavus [8]),MFC (Aspergillus fumigatus [9]),MFC (Penicillium ochrochloron [10]),MIC (Penicillium ochrochloron [11]),MIC (Trichoderma viride [12]),MFC (Talaromyces funiculosus [13]),MIC (Talaromyces funiculosus [14]),MFC (Aspergillus versicolor [15]),MFC (Fulvia fulva [16]),MIC (Micrococcus flavus [17]),MBC (Pseudomonas aeruginosa [18]),MIC (Enterobacter cloacae [19]),MIC (Pseudomonas aeruginosa [20]),also measured
CC(=O)N1CCN(c2ccc(OCC3COC(Cn4ccnc4)(c4ccc(Cl)cc4Cl)O3)cc2)CC1 (centres undefined) [KETOCONAZOLE],380 µM,950 µM,3800 µM,380 µM,380 µM,380 µM,5700 µM,2850 µM,950 µM,3800 µM,3800 µM,4750 µM,950 µM,380 µM,950 µM,950 µM,,,,,
CC1(C)S[C@@H]2[C@H](NC(=O)[C@H](N)c3ccccc3)C(=O)N2[C@H]1C(=O)O [AMPICILLIN],,,,,,,,,,,,,,,,,250 µM,1240 µM,370 µM,740 µM,MBC (Micrococcus flavus [21]): 370 µM; MIC (Salmonella typhimurium [22]): 250 µM; MBC (Escherichia coli [23]): 740 µM; MIC (Staphylococcus aureus [24]): 250 µM; MIC (Listeria monocytogenes [25]): 370 µM; MBC (Staphylococcus aureus [26]): 370 µM; MIC (Bacillus cereus [27]): 250 µM; MIC (Escherichia coli [28]): 370 µM; MBC (Enterobacter cloacae [29]): 490 µM; MBC (Salmonella typhimurium [30]): 490 µM; MBC (Bacillus cereus [31]): 370 µM; MBC (Listeria monocytogenes [32]): 490 µM
c1ccc(-c2ccc(C(c3ccccc3)n3ccnc3)cc2)cc1 (centres undefined) [BIFONAZOLE],320 µM,640 µM,640 µM,320 µM,480 µM,480 µM,800 µM,480 µM,640 µM,640 µM,480 µM,640 µM,800 µM,640 µM,640 µM,640 µM,,,,,
CN[C@@H]1[C@H](O[C@H]2[C@H](O[C@H]3[C@H](O)[C@@H](O)[C@H](N=C(N)N)[C@@H](O)[C@@H]3N=C(N)N)O[C@@H](C)[C@]2(O)C=O)O[C@@H](CO)[C@H](O)[C@H]1O [STREPTOMYCIN],,,,,,,,,,,,,,,,,170 µM,340 µM,170 µM,170 µM,MBC (Micrococcus flavus [21]): 340 µM; MIC (Salmonella typhimurium [22]): 170 µM; MBC (Escherichia coli [23]): 520 µM; MIC (Staphylococcus aureus [24]): 40 µM; MIC (Listeria monocytogenes [25]): 170 µM; MBC (Staphylococcus aureus [26]): 90 µM; MIC (Bacillus cereus [27]): 90 µM; MIC (Escherichia coli [28]): 260 µM; MBC (Enterobacter cloacae [29]): 340 µM; MBC (Salmonella typhimurium [30]): 340 µM; MBC (Bacillus cereus [31]): 170 µM; MBC (Listeria monocytogenes [32]): 340 µM
